The source of these data is ChEMBL document CHEMBL1140226, “Development of novel G-protein-coupled receptor 54 agonists with resistance to degradation by matrix metalloproteinase” (J Med Chem, 2008).

The target in data set [1] is 72 kDa type IV collagenase (Homo sapiens) (UniProt P08253). Briefly: Inhibition of MMP2 at 10 uM by fluorimetric assay. Further details: scale not given: the % may be the effect or the level left.
Data set [2] has as its target Matrix metalloproteinase-9 (Homo sapiens) (UniProt P14780). In words: Inhibition of MMP9 at 10 uM by fluorimetric assay. Further details: scale not given: the % may be the effect or the level left.
Data set [3] is described as follows: Stability in mouse serum assessed as half life. The format is ADME, cell-free. In short, it runs like this:
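Peptides were incubated in murine serum and the half-life was determined.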

Data set [4] has as its target T1, KiSS-1 receptor (Homo sapiens, UniProt Q969F8). In words: Agonist activity at human GPR54 expressed in CHO cells assessed as effect on kisspeptin-10-induced response by FLIPR assay. The format is functional, cell-based.
Data set [5] concerns the target T1, KiSS-1 receptor. Briefly: Displacement of [125I]kisspeptin-15 from human GPR54 expressed in CHO cell membrane. The class given is cell membranes. On the technique in general: In a radioligand displacement assay an active substance lowers the binding of a labelled ligand.
A further data set concerns Serum. In words: Stability in mouse serum within 1 hr. The class given is ADME, cell-free.
For data set [6], the target named is T1, KiSS-1 receptor. In words: Ratio of IC50 of compound to IC50 of kisspeptin-10 for human GPR54.

72 kDa type IV collagenase (Homo sapiens), sequence (P08253 110-660 limits assumed): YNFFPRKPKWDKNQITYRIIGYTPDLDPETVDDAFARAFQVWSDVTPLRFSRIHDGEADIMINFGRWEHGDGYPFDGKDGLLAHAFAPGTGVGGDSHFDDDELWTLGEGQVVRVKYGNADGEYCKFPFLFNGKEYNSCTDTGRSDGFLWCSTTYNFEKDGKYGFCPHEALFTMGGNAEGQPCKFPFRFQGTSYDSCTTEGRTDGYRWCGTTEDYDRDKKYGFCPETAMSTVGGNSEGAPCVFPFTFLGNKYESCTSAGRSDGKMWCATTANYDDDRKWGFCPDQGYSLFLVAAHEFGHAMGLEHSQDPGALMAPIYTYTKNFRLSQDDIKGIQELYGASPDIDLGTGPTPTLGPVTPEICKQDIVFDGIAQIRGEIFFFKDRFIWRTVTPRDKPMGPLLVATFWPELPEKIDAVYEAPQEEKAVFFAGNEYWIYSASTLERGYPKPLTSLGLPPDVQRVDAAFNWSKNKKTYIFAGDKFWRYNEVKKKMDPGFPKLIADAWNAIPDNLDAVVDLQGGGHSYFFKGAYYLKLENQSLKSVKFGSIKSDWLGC
T1 sequence (Q969F8 whole entry): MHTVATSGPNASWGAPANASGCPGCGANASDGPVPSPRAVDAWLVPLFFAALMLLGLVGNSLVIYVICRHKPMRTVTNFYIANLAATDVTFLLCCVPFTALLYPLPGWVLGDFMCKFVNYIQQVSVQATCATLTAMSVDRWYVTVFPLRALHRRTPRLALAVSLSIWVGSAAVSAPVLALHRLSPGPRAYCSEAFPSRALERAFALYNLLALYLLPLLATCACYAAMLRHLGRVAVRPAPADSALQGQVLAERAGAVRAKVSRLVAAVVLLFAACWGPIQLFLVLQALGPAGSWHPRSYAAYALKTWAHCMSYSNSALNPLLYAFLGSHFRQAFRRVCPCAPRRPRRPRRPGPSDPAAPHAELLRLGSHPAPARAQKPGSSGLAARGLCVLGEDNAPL
Matrix metalloproteinase-9 (Homo sapiens), sequence (P14780 whole entry): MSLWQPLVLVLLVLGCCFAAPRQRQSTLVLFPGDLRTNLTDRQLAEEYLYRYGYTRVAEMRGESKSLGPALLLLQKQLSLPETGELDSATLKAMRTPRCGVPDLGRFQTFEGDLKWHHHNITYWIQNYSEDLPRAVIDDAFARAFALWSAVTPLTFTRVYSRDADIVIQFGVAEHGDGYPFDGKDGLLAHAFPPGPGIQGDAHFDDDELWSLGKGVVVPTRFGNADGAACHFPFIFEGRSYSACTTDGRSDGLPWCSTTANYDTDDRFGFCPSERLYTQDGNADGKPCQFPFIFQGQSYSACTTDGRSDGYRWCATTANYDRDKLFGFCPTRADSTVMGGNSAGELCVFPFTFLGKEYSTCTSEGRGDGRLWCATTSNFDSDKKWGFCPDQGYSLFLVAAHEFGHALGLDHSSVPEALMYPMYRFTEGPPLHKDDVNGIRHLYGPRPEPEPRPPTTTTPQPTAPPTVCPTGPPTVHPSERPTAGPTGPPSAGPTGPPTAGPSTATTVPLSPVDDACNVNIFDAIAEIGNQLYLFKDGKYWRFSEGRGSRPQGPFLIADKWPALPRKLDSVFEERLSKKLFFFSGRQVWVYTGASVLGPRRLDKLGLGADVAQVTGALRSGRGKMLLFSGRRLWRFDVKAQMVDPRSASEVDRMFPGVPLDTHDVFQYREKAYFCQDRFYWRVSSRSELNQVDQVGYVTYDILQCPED

As to `CC(C)C/C(=C\[C@H](O)CNC(=O)[C@H](Cc1ccccc1)NC(=O)c1ccc(F)cc1)C(=O)N[C@@H](CCCNC(=N)N)C(=O)N[C@@H](Cc1c[nH]c2ccccc12)C(N)=O`, the Activity in data set [1] was 96.9%; in data set [2], 103%.

The term half-life denotes the time needed for the level to fall by half in the phase considered. For `CC(C)C/C(=C\[C@H](O)CNC(=O)[C@H](Cc1ccccc1)NC(=O)c1ccc(F)cc1)C(=O)N[C@@H](CCCN=C(N)N)C(=O)N[C@@H](Cc1c[nH]c2ccccc12)C(N)=O`, in data set [3], the half-life was determined as 1100 min.

By EC50 is commonly meant the concentration at which the effect is half-maximal. The IC50 is the concentration that inhibits the measured activity by half. Take `CC(C)C[C@H](NC(=O)CNC(=O)[C@H](Cc1ccccc1)NC(=O)c1ccc(F)cc1)C(=O)N[C@@H](CCCN=C(N)N)C(=O)N[C@@H](Cc1c[nH]c2ccccc12)C(N)=O`: the EC50 on KiSS-1 receptor [4] is 450 pM. This molecule displayed an IC50 at KiSS-1 receptor [5] of 710 pM. Moreover, in data set [3], the half-life worked out at 6.6 min.

For the molecule `CC(C)C/C(=C\CCNC(=O)[C@H](Cc1ccccc1)NC(=O)c1ccc(F)cc1)C(=O)N[C@@H](CCCNC(=N)N)C(=O)N[C@@H](Cc1c[nH]c2ccccc12)C(N)=O`, the half-life in data set [3] came out at 52 min. For the same molecule, the Activity is 94.5% in data set [1] and 98.9% in data set [2].

`CC(C)C[C@H](C[C@H](O)CNC(=O)[C@H](Cc1ccccc1)NC(=O)c1ccc(F)cc1)C(=O)N[C@@H](CCCN=C(N)N)C(=O)N[C@@H](Cc1c[nH]c2ccccc12)C(N)=O` displayed an IC50 at KiSS-1 receptor [5] of 240 pM. Besides, the half-life in data set [3] came out at 35 min.

Regarding `CC(C)C[C@H](/C=C/CNC(=O)[C@H](Cc1ccccc1)NC(=O)c1ccc(F)cc1)C(=O)N[C@@H](CCCN=C(N)N)C(=O)N[C@@H](Cc1c[nH]c2ccccc12)C(N)=O`, on KiSS-1 receptor [4], the EC50 is 300 pM. Besides, the half-life in data set [3] was found to be 38 min.

As for `CC(C)C[C@H](CCCNC(=O)[C@H](Cc1ccccc1)NC(=O)c1ccc(F)cc1)C(=O)N[C@@H](CCCNC(=N)N)C(=O)N[C@@H](Cc1c[nH]c2ccccc12)C(N)=O`, the half-life in data set [3] worked out at 45 min. The values for the Activity in data set [1] and in data set [2] were 97.1% and 102%, respectively.

For `CC(C)C/C(=C\[C@@H](O)CNC(=O)[C@H](Cc1ccccc1)NC(=O)c1ccc(F)cc1)C(=O)N[C@@H](CCCNC(=N)N)C(=O)N[C@@H](Cc1c[nH]c2ccccc12)C(N)=O`, in data set [3], the half-life was determined as 60 min. The results for the Activity in data set [1] and in data set [2] were 99.1% and 104%, respectively.

`CC(C)C[C@@H](C[C@H](O)CNC(=O)[C@H](Cc1ccccc1)NC(=O)c1ccc(F)cc1)C(=O)N[C@@H](CCCNC(=N)N)C(=O)N[C@@H](Cc1c[nH]c2ccccc12)C(N)=O`: the half-life in data set [3] came to 120 min. For the same molecule, the Activity in data set [1] is 99.3%; in data set [2] it was 100%.

For the molecule `CC(C)C[C@H](/C=C/CNC(=O)[C@H](Cc1ccccc1)NC(=O)c1ccc(F)cc1)C(=O)N[C@@H](CCCNC(=N)N)C(=O)N[C@@H](Cc1c[nH]c2ccccc12)C(N)=O`, the Activity in data set [1] and in data set [2] was 101% in each case.

For `CC(C)C[C@H](C[C@@H](O)CNC(=O)[C@H](Cc1ccccc1)NC(=O)c1ccc(F)cc1)C(=O)N[C@@H](CCCNC(=N)N)C(=O)N[C@@H](Cc1c[nH]c2ccccc12)C(N)=O`, in data set [3], the half-life was found to be 54 min. Further, the Activity came to 96.2% in data set [1] and 109% in data set [2].

In turn, `CC(C)C[C@H](NC(=O)CNC(=O)[C@H](Cc1ccccc1)NC(=O)[C@H](CO)NC(=O)[C@H](CC(N)=O)NC(=O)[C@H](Cc1c[nH]c2ccccc12)NC(=O)[C@H](CC(N)=O)NC(=O)[C@@H](N)Cc1ccc(O)cc1)C(=O)N[C@@H](CCCNC(=N)N)C(=O)N[C@@H](Cc1ccccc1)C(N)=O` [KISSPEPTIN-10] showed an IC50 at KiSS-1 receptor [5] of 70 pM. For the same molecule, the Stability result in the data set with Serum was “Unstable”.

Consider `CC(C)C[C@H](NC(=O)CNC(=O)[C@H](Cc1ccccc1)NC(=O)c1ccc(F)cc1)C(=O)N[C@@H](CCCNC(=N)N)C(=O)N[C@@H](Cc1c[nH]c2ccccc12)C(N)=O`, for which, at KiSS-1 receptor [6], the Ratio IC50 is 7.3.

In turn, `CC(C)C[C@@H](C[C@@H](O)CNC(=O)[C@H](Cc1ccccc1)NC(=O)c1ccc(F)cc1)C(=O)N[C@@H](CCCN=C(N)N)C(=O)N[C@@H](Cc1c[nH]c2ccccc12)C(N)=O` showed an IC50 at KiSS-1 receptor [5] of 380000 pM. Further, the half-life in data set [3] was 470 min.

With `CC(C)C[C@H](C[C@H](O)CNC(=O)[C@H](Cc1ccccc1)NC(=O)c1ccc(F)cc1)C(=O)N[C@@H](CCCNC(=N)N)C(=O)N[C@@H](Cc1c[nH]c2ccccc12)C(N)=O`, the Activity in data set [1] came to 98.7%; in data set [2], 103%.

At KiSS-1 receptor [5], `CC(C)C[C@@H](NC(=O)CNC(=O)[C@H](Cc1ccccc1)NC(=O)c1ccc(F)cc1)C(=O)N[C@@H](CCCNC(=N)N)C(=O)N[C@@H](Cc1c[nH]c2ccccc12)C(N)=O` came in with an IC50 of 240000 pM. Further, the Ratio IC50 at KiSS-1 receptor [6] was 240.

For the molecule `CC(C)C[C@@H](C[C@@H](O)CNC(=O)[C@H](Cc1ccccc1)NC(=O)c1ccc(F)cc1)C(=O)N[C@@H](CCCNC(=N)N)C(=O)N[C@@H](Cc1c[nH]c2ccccc12)C(N)=O`, the Activity in data set [1] came to 96.5%; in data set [2], 108%.
